Laboratory results taken from ChEMBL document CHEMBL4619801, “Discovery of Phthalazinone Derivatives as Novel Hepatitis B Virus Capsid Inhibitors” (J Med Chem, 2020).
Activity calls are given as the source filed them. No cut-off for these calls is given here.

Experiments:
[1] = Cytotoxicity in human HepG2.2.15 cells assessed as reduction in cell viability incubated for 8 days by MTT assay; format: cell-based, HepG2 2.2.15
Outline: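 This was run in the same 8-day HepG2.2.15 cultures. After the medium was removed, MTT was added (final 2.5 mg/mL) for 1 h at 37 °C. Cells were lysed in 10% SDS/50% DMF, pH 7.2, and OD was read at 570 nm to give % cell death. CC50 was averaged with SD from at least two independent determinations.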

Hepatitis B virus [2] = test: Antiviral activity against HBV infected in human HepG2.2.15 cells assessed as reduction in cytoplasmic HBV-DNA replication incubated for 8 days by real-time PCR analysis; format: functional, organism-based
[3] = Drug level in CD1 mouse liver at 20 mg/kg, po dosed as single administration measured after 8 hrs; format: ADME, organism-based; details: read-out: Drug uptake
Outline: (§1)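 ICR (CD-1) mice were dosed orally at 20 mg/kg. At set times (1, 3, 8 and 24 h), blood was taken from the heart and portal vein under isoflurane anesthesia and spun to plasma. Livers were removed after portal vein perfusion, rinsed in saline, weighed and homogenized in saline (5 mL/g). Samples were analysed by UPLC–MS/MS in positive electrospray mode.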

[4] = Ratio of drug level in liver to plasma of CD1 mouse at 20 mg/kg, po dosed as single administration measured after 8 hrs; format: ADME, organism-based; outline: as §1
Hepatitis B virus [5] = test: Antiviral activity against HBV infected in human HepG2.2.15 cells assessed as reduction in relaxed circular form of viral DNA at 0.06 to 1 uM incubated for 8 days by Southern blotting analysis; format: functional, organism-based; details: HepG2 2.2.15
Outline: (§2)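 HepG2.2.15 cells grown in 12-well plates were treated at the indicated concentrations for 8 days. HBV DNA was extracted from intracellular capsids and detected by Southern blot hybridization with a DIG-labeled HBV genomic fragment probe. Relaxed circular (rc) and single-stranded (ss) replication intermediates were read from the blot.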

Hepatitis B virus [6] = test: Antiviral activity against HBV infected in human HepG2.2.15 cells assessed as reduction in single-stranded form of viral DNA at 0.06 to 1 uM incubated for 8 days by Southern blotting analysis; format: functional, organism-based; details: HepG2 2.2.15; outline: as §2
Hepatitis B virus [7] = test: Antiviral activity against HBV infected in human HepG2.2.15 cells assessed as increase in faster-migrating capsids levels at 0.13 to 1 uM by agarose gel electrophoresis method; format: functional, organism-based; details: HepG2 2.2.15
Outline: (§3)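 HepG2.2.15 cells treated at indicated concentrations for 8 days. Intracellular capsids resolved on 1.8% native agarose gel; capsid mobility compared with untreated cells, and capsid-associated HBV DNA detected in situ.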

Hepatitis B virus [8] = test: Antiviral activity against HBV infected in human HepG2.2.15 cells assessed as reduction in capsid associated DNAs at 0.13 to 1 uM by agarose gel electrophoresis method; format: functional, organism-based; details: HepG2 2.2.15; outline: as §3
Hepatitis B virus [9] = test: Antiviral activity against HBV in AAV8-HBV-transduced Balb/c mouse assessed as reduction in HBV DNA level in plasma at 50 to 150 mg/kg, po BID for 4 weeks; format: functional, organism-based
Outline: (§4)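 Male Balb/c mice (6−8 weeks, SPF) given one iv tail-vein injection of recombinant AAV carrying HBV 1.1 genome (10¹¹ viral genome equivalents); after 5 weeks, stably viremic mice dosed orally for 4 weeks. […] Weekly blood sampling; plasma HBV DNA by real-time PCR; Dunnett's test versus vehicle.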

Hepatitis B virus [10] = test: Antiviral activity against HBV in AAV8-HBV-transduced Balb/c mouse assessed as reduction in HBV DNA level in plasma at 150 mg/kg, po BID for 4 weeks relative to control; format: functional; outline: as §4
Hepatitis B virus [11] = test: Antiviral activity against HBV in AAV8-HBV-transduced Balb/c mouse assessed as reduction in HBV DNA level in plasma at 100 mg/kg, po BID for 4 weeks relative to control; format: functional, organism-based; outline: as §4
mouse (Mus musculus) [12] = test: Half life in mouse at 2 mg/kg, iv dosed as single administration; details: in vivo
mouse (Mus musculus) [13] = test: Observed clearance in mouse at 2 mg/kg, iv dosed as single administration; details: in vivo
mouse (Mus musculus) [14] = test: AUC (0 to infinity) in mouse at 2 mg/kg, iv dosed as single administration; details: in vivo
mouse (Mus musculus) [15] = test: AUC (0 to infinity) in mouse at 20 mg/kg, po dosed as single administration; details: in vivo
mouse (Mus musculus) [16] = test: Observed volume of distribution at steady state in mouse at 2 mg/kg, iv dosed as single administration; details: in vivo, read-out: Vdss
Hepatitis B virus [17] = test: Antiviral activity against HBV infected in human HepG2.2.15 cells assessed as reduction in capsid associated DNAs at 0.1 uM by agarose gel electrophoresis method; format: functional, organism-based; details: HepG2 2.2.15; outline: as §3
Hepatitis B virus [18] = test: Antiviral activity against HBV infected in human HepG2.2.15 cells assessed as reduction in capsid formation; format: functional, organism-based; details: HepG2 2.2.15
Hepatitis B virus [19] = test: Antiviral activity against HBV infected in human HepG2.2.15 cells assessed as reduction in cytoplasmic HBV-DNA replication at cytotoxic CC50 level incubated for 8 days by real-time PCR analysis; format: functional, organism-based; details: HepG2 2.2.15
mouse (Mus musculus) [20] = test: Tmax in mouse at 2 mg/kg, iv dosed as single administration; details: in vivo
Hepatitis B virus [21] = test: Antiviral activity against HBV infected in human HepG2.2.15 cells assessed as reduction in capsid associated DNAs at 5 uM by agarose gel electrophoresis method; format: functional, organism-based; details: HepG2 2.2.15; outline: as §3
[22] = Drug level in CD1 mouse liver at 20 mg/kg, po dosed as single administration measured after 1 to 8 hrs; format: ADME, organism-based; details: in vivo; outline: as §1
[23] = Drug level in CD1 mouse liver at 20 mg/kg, po dosed as single administration measured after 24 hrs; format: ADME, organism-based; details: in vivo; outline: as §1
Hepatitis B virus [24] = test: Antiviral activity against HBV infected in human HepG2.2.15 cells assessed as reduction in capsid associated DNAs at 1 uM by agarose gel electrophoresis method; format: functional, organism-based; details: HepG2 2.2.15; outline: as §3

Row | IC50 (Hepatitis B virus [2]; HepG2 2.2.15, 192 h) [nM] | IC90 (Hepatitis B virus [2]; HepG2 2.2.15, 192 h) [nM] | Compound | CC50 at 192 h [1] [nM] | also measured
1 | 540 | > 10000 | CNc1ccc(-c2nn(Cc3ccc(C#N)cc3)c(=O)c3ccccc23)c(F)n1 | > 100000 | 
2 | 35100 |  | O=c1c(C2CC2)cc(-c2ccc(F)nc2F)nn1Cc1ccc(Cl)cc1 | 39800 | 
3 | 1450 |  | O=c1c2c(c(-c3ccc(F)nc3F)nn1Cc1ccc(Cl)cc1)CCCC2 | 31000 | 
4 | 210 | 1140 | COC(=O)CCNc1nc(F)c(-c2nn(Cc3ccc(C#N)cc3)c(=O)c3ccccc23)cc1Cl | > 100000 | 
5 |  |  | C=C1[C@H](CO)[C@@H](O)C[C@@H]1n1cnc2c(=O)[nH]c(N)nc21 |  | Activity (Hepatitis B virus [17]): Active; Activity (Hepatitis B virus [18]): inactive
6 | 1890 |  | Cn1cc(-c2ccc(F)nc2F)nc(Cc2ccc(Cl)cc2)c1=O | > 100000 | 
7 |  |  | COC(=O)c1cc(-c2ccc(F)nc2F)nn(Cc2ccc(Cl)cc2)c1=O | > 100000 | Activity (Hepatitis B virus [19]): inactive
8 | 300 |  | O=c1c2ccccc2c(-c2ccc(F)nc2F)nn1Cc1ccc(Cl)cc1 | 36700 | 
9 | 260 | 4020 | N#Cc1ccc(Cn2nc(-c3cc(Cl)c(NCCC(=O)O)nc3F)c3ccccc3c2=O)cc1 | > 100000 | 
10 |  |  | Cc1nc(-c2ccc(F)nc2F)cn(Cc2ccc(Cl)cc2)c1=O | > 100000 | Activity (Hepatitis B virus [19]): inactive
11 | 28 | 230 | N#Cc1ccc(Cn2nc(-c3cc(Cl)c(NCCO)nc3F)c3ccccc3c2=O)cc1 | 32100 | Tmax (mouse (Mus musculus) [20]): 0.25 h; AUC (mouse (Mus musculus) [14]): 735 ng·h/mL; AUC(0-inf) (mouse (Mus musculus) [15]): 171 ng·h/mL; Vd (mouse (Mus musculus) [16]): 5.44 L/kg
12 | 170 |  | O=c1c(CO)cc(-c2ccc(F)nc2F)nn1Cc1ccc(Cl)cc1 | > 100000 | 
13 |  |  | CC(=O)Nc1ccc(-c2nn(Cc3ccc(C#N)cc3)c(=O)c3ccccc23)c(F)n1 | > 100000 | IC90 (Hepatitis B virus [2]; HepG2 2.2.15): inactive; Activity (Hepatitis B virus [19]): inactive
14 | 38 | 350 | COCCNc1nc(F)c(-c2nn(Cc3ccc(C#N)cc3)c(=O)c3ccccc23)cc1Cl | > 100000 | Activity (Hepatitis B virus [5]): Dose-dependent effect; Activity (Hepatitis B virus [6]): Dose-dependent effect; half-life (mouse (Mus musculus) [12]): 3.09 h; clearance (mouse (Mus musculus) [13]): 11.1 mL/min/kg; AUC(0-inf) (mouse (Mus musculus) [14]): 3070 ng·h/mL; AUC(0-inf) (mouse (Mus musculus) [15]): 850 ng·h/mL; Vd (mouse (Mus musculus) [16]): 3.09 L/kg
15 | 22 | 1010 | N#Cc1ccc(Cn2nc(-c3cc(Cl)c(NC[C@H](O)CO)nc3F)c3ccccc3c2=O)cc1 | > 100000 | 
16 | 800 | > 10000 | N#Cc1ccc(Cn2nc(-c3ccc(N)nc3F)c3ccccc3c2=O)cc1 | > 100000 | 
17 | 260 | 870 | CN(C)CCNc1nc(F)c(-c2nn(Cc3ccc(C#N)cc3)c(=O)c3ccccc23)cc1Cl | 9760 | 
18 | 2110 | > 10000 | CCOc1ccc(-c2nn(Cc3ccc(C#N)cc3)c(=O)c3ccccc23)c(F)n1 | > 100000 | 
19 | 11300 |  | CC(C)c1cc(-c2ccc(F)nc2F)nn(Cc2ccc(Cl)cc2)c1=O | 56700 | 
20 | 430 | > 10000 | COCCNc1ccc(-c2nn(Cc3ccc(C#N)cc3)c(=O)c3ccccc23)c(F)n1 | > 100000 | 
21 | 120 |  | N#Cc1ccc(Cn2nc(-c3ccc(F)nc3F)c3ccccc3c2=O)cc1 | > 100000 | Drug uptake [22]: Active; Drug uptake [23]: Not Active; Activity (Hepatitis B virus [5]): Dose-dependent effect; Activity (Hepatitis B virus [6]): Dose-dependent effect
22 | 8 | 240 | N#Cc1ccc(Cn2nc(-c3cc(Cl)c(NC[C@@H](O)CO)nc3F)c3ccccc3c2=O)cc1 | > 100000 | 
23 | 530 | > 10000 | CN(C)c1ccc(-c2nn(Cc3ccc(C#N)cc3)c(=O)c3ccccc23)c(F)n1 | 79200 | 
24 | 820 | > 10000 | Cc1ccc(-c2nn(Cc3ccc(C#N)cc3)c(=O)c3ccccc23)c(F)n1 | > 100000 | 
25 | 5450 |  | Cc1cc(-c2ccc(F)nc2F)cn(Cc2ccc(Cl)cc2)c1=O | 90800 | 
26 | 1220 |  | Cc1c(-c2ccc(F)nc2F)nn(Cc2ccc(Cl)cc2)c(=O)c1C | 52900 | 
27 |  |  | COc1cc(-c2ccc(F)nc2F)nn(Cc2ccc(Cl)cc2)c1=O | 92200 | Activity (Hepatitis B virus [19]): inactive
28 |  |  | O=C(O)c1cc(-c2ccc(F)nc2F)nn(Cc2ccc(Cl)cc2)c1=O | > 100000 | Activity (Hepatitis B virus [19]): inactive

Row | Compound | IC50 (Hepatitis B virus [2]; HepG2 2.2.15, 192 h) [nM] | IC90 (Hepatitis B virus [2]; HepG2 2.2.15, 192 h) [nM] | CC50 at 192 h [1] [nM] | also measured
29 | N#Cc1ccc(Cn2nc(-c3cc(Cl)c(NCC(O)CO)nc3F)c3ccccc3c2=O)cc1 (configuration not stated) | 14 | 390 | > 100000 | concentration at 8 h [3]: 5950 ng/g; Kp at 8 h [4]: 4; Activity (Hepatitis B virus [5]): Dose-dependent effect; Activity (Hepatitis B virus [6]): Dose-dependent effect; Activity (Hepatitis B virus [7]): Active; Activity (Hepatitis B virus [8]): Dose-dependent effect; Activity (Hepatitis B virus [9]): Dose-dependent effect; log(activity) (Hepatitis B virus [10]): 2.67; Activity (Hepatitis B virus [11]): Active; half-life (mouse (Mus musculus) [12]): 2.52 h; clearance (mouse (Mus musculus) [13]): 4.1 mL/min/kg; AUC(0-inf) (mouse (Mus musculus) [14]): 8250 ng·h/mL; AUC(0-inf) (mouse (Mus musculus) [15]): 49800 ng·h/mL; Vd (mouse (Mus musculus) [16]): 0.766 L/kg
30 | COc1ccccc1/C(Br)=C(/NC(=O)c1ccc([N+](=O)[O-])cc1)C(=O)N1CCCCC1 | 870 |  | > 20000 | Activity (Hepatitis B virus [21]): Active
31 | COC(=O)C1=C(C)NC(c2ncc(F)cc2F)=N[C@H]1c1ccc(F)cc1Cl | 42 |  |  | Activity (Hepatitis B virus [24]): Active
